Reference: ChEMBL document CHEMBL1140543, “Biphenyls as potent vitronectin receptor antagonists. Part 3: Squaric acid amides” (Bioorg Med Chem Lett, 2007)

How the values were obtained:
Integrin alpha-V/beta-3 [1] = molecular target: T1, Integrin alpha-V/beta-3 (Homo sapiens, UniProt P05106+P06756); assay: Binding affinity to integrin alpha-v-beta-3 receptor; format: protein-complex assay
Target sequence in this assay (P05106 27-788 limits assumed): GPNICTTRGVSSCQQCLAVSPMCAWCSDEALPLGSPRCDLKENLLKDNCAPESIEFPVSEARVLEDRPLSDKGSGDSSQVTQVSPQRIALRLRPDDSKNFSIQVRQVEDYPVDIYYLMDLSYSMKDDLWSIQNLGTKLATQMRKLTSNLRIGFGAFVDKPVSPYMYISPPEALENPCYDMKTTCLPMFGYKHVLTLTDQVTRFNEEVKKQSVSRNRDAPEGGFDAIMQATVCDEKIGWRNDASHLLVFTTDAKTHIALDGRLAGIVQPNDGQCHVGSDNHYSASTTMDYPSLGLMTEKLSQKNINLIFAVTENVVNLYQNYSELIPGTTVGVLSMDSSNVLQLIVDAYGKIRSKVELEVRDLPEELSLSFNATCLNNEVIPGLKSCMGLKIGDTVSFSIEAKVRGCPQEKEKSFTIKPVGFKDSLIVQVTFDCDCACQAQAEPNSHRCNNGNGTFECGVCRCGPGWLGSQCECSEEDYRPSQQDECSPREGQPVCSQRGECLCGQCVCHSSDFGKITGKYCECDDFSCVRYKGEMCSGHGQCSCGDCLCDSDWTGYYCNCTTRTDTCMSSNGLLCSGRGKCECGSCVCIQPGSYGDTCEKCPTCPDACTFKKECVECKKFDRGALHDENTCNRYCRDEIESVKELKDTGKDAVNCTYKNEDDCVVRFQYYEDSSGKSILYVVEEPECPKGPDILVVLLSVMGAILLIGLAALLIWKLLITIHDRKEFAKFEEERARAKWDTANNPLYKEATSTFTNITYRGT
Target sequence in this assay (P06756 31-889 limits assumed): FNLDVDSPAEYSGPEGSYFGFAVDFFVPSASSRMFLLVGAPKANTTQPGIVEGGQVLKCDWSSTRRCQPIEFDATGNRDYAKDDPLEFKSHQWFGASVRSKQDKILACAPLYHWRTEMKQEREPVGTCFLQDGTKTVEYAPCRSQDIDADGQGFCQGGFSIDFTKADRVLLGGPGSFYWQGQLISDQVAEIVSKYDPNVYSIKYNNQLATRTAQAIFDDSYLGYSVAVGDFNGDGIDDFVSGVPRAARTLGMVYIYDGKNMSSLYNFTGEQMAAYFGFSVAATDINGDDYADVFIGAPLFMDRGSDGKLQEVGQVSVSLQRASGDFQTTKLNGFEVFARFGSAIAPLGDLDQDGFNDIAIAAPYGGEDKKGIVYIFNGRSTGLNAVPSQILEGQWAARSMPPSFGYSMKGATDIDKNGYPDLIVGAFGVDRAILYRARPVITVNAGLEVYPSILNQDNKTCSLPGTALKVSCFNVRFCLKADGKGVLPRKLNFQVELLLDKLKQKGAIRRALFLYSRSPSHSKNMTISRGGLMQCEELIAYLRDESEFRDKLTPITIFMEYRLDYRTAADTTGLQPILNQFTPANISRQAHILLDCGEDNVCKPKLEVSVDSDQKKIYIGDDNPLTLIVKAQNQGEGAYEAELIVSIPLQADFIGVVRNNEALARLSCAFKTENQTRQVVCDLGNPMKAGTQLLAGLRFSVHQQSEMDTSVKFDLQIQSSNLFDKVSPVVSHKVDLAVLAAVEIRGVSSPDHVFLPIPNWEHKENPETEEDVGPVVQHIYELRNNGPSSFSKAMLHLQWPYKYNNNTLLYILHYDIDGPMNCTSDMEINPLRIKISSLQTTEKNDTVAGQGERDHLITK
Target sequence in this assay (P06756 891-1048 limits assumed): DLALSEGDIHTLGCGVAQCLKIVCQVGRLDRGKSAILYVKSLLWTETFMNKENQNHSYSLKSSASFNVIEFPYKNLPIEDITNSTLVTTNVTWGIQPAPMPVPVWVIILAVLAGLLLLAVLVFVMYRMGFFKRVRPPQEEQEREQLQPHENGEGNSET

Integrin alpha-V/beta-3 [2] = molecular target: T1, Integrin alpha-V/beta-3; assay: Antagonist activity at human integrin alpha-v-beta-3 receptor expressed in HEK293 cells; format: functional, cell-based
Summary of the method: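 HEK 293 cells transfected with human αvβ3 were used. Inhibition of the adhesion of purified human vitronectin to these cells gave the cellular αvβ3 affinity.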

Albumin = Albumin (Homo sapiens, UniProt P02768); assay: Binding affinity to human serum albumin by equilibrium dialysis
Albumin, sequence (P02768 whole entry): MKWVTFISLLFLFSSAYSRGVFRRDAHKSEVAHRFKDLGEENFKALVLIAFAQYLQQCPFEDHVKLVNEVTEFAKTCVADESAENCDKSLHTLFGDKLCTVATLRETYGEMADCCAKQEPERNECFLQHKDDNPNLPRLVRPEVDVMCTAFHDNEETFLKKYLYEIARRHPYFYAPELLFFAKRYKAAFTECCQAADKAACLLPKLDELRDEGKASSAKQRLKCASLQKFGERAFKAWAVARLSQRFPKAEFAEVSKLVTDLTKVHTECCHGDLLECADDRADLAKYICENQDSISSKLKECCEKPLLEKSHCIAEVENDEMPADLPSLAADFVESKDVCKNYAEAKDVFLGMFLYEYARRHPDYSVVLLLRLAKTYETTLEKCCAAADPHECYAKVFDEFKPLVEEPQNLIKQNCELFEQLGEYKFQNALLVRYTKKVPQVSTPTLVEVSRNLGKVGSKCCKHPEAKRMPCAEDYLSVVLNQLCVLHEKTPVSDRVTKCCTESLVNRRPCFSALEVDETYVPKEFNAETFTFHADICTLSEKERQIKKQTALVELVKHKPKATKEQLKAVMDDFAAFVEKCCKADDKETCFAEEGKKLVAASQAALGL

[3] = Inhibition of smooth muscle cell migration; format: functional, Homo sapiens
[4] = molecular target: Integrin alpha-IIb/beta-3 (Homo sapiens, UniProt P05106+P08514); assay: Binding affinity to GP2b3a receptor; format: protein-complex assay
Integrin alpha-IIb/beta-3, sequence (P05106 27-788 limits assumed): as the sequence (P05106 27-788 limits assumed) above
Integrin alpha-IIb/beta-3, sequence (P08514 32-887 limits assumed): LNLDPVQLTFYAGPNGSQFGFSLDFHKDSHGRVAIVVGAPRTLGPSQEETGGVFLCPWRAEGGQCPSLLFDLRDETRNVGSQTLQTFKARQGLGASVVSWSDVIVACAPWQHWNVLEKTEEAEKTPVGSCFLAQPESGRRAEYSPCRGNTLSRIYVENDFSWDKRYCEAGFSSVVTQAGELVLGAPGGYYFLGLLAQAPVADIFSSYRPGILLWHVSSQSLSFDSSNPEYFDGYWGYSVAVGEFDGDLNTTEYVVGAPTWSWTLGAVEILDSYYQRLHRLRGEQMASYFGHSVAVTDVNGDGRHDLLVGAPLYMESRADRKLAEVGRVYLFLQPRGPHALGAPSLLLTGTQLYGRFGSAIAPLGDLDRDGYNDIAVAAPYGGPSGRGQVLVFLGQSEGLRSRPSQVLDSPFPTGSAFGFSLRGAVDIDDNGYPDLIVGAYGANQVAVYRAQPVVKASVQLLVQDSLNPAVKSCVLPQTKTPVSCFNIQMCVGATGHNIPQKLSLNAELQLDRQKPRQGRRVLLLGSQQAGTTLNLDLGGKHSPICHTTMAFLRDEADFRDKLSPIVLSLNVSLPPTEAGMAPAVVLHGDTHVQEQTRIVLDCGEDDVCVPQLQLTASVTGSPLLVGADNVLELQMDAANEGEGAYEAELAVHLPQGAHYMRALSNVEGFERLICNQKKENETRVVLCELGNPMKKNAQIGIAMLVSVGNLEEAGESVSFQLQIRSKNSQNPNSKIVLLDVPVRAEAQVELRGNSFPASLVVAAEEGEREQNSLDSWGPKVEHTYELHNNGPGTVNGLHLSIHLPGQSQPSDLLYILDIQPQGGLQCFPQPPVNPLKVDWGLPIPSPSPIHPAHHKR
Integrin alpha-IIb/beta-3, sequence (P08514 891-1039 limits assumed): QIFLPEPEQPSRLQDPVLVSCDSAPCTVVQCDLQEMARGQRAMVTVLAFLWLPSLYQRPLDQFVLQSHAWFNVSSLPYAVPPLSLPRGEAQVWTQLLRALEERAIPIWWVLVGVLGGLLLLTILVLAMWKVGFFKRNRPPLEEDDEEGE

Liver microsomes = assay: Clearance in rat liver microsomes; format: ADME, Microsome

Row | Ki (Integrin alpha-V/beta-3 [1]) | Structure (SMILES) | also measured
1 | 18 nM | Cc1cc(C)c(S(=O)(=O)N[C@@H](Cc2ccc(-c3cccc(Nc4n[s+]([O-])nc4NC4CC4)c3)cc2)C(=O)O)c(C)c1 (some centres not stated) | 
2 | 1.3 nM | Cc1cc(C)c(S(=O)(=O)N[C@@H](Cc2ccc(-c3cccc(NC4=NCCN4)c3)cc2)C(=O)O)c(C)c1 | 
3 | 0.5 nM | Cc1cc(C)c(S(=O)(=O)N[C@@H](Cc2ccc(-c3cccc(Nc4c(NC5CC5)c(=O)c4=O)c3)cc2)C(=O)O)c(C)c1 | CL (Liver microsomes): 65 mL/min/kg; Activity (Integrin alpha-V/beta-3 [2]): 13 nM; Kd (Albumin): 420 nM; Activity [3]: 10 nM; Ki [4]: 47 nM

Second part, the compound before the results:

Row | Structure (SMILES) | Ki (Integrin alpha-V/beta-3 [1]) | also measured
4 | Cc1cc(C)c(S(=O)(=O)N[C@@H](Cc2ccc(-c3cccc(NC(=O)c4ccco4)c3)cc2)C(=O)O)c(C)c1 | 650 nM | 
5 | Cc1cc(C)c(S(=O)(=O)N[C@@H](Cc2ccc(-c3cccc(NC(=O)c4cccnc4)c3)cc2)C(=O)O)c(C)c1 | 400 nM | 
6 | CC1(C)C2CC[C@]1(S(=O)(=O)N[C@@H](Cc1ccc(-c3cccc(Nc4c(NC5CC5)c(=O)c4=O)c3)cc1)C(=O)O)C(=O)C2 | 0.1 nM | 
7 | Cc1cc(C)c(S(=O)(=O)N[C@@H](Cc2ccc(-c3cccc(NC(=O)c4ccccn4)c3)cc2)C(=O)O)c(C)c1 | > 2000 nM | 
8 | Cc1cc(C)c(S(=O)(=O)N[C@@H](Cc2ccc(-c3cccc(NC(=O)c4ncc[nH]4)c3)cc2)C(=O)O)c(C)c1 | 1 nM | 
9 | Cc1cc(C)c(S(=O)(=O)N[C@@H](Cc2ccc(-c3cccc(NC(=O)c4ccc[nH]4)c3)cc2)C(=O)O)c(C)c1 | 33 nM | 
10 | Cc1cc(C)c(S(=O)(=O)N[C@@H](Cc2ccc(-c3cccc(Nc4c(NCc5ccccc5)c(=O)c4=O)c3)cc2)C(=O)O)c(C)c1 | 25 nM | 
11 | Cc1cc(C)c(S(=O)(=O)N[C@@H](Cc2ccc(-c3cccc(NC(=O)c4ccncc4)c3)cc2)C(=O)O)c(C)c1 | 700 nM | 
12 | Cc1cc(C)c(S(=O)(=O)N[C@@H](Cc2ccc(-c3cccc(NC(=O)NC4CC4)c3)cc2)C(=O)O)c(C)c1 |  | Activity (Integrin alpha-V/beta-3 [2]): 85 nM; Kd (Albumin): 740 nM; Activity [3]: 390 nM; Ki [4]: 128 nM
13 | Cc1cc(C)c(S(=O)(=O)N[C@@H](Cc2ccc(-c3cccc(Nc4c(NCc5ccccn5)c(=O)c4=O)c3)cc2)C(=O)O)c(C)c1 | 11 nM | 
14 | CS(=O)(=O)N[C@@H](Cc1ccc(-c2cccc(Nc3c(NC4CC4)c(=O)c3=O)c2)cc1)C(=O)O | 10 nM | 
